Reference: ChEMBL document CHEMBL4190332, “Design and Optimization of Benzopiperazines as Potent Inhibitors of BET Bromodomains” (ACS Med Chem Lett, 2017)

How the values were obtained:
[1] = test system: MV4-11; experiment: Growth inhibition of human MV411 cells after 72 hrs by Celltiter-Glo luminescent cell viability assay; type: functional; conditions: MV4-11, 72 h
In short: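 Anti-proliferative activity was tested in MV-4-11 cells. Each GI50 is the mean of at least two separate assay runs.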

[2] = molecular target: T1, Bromodomain-containing protein 4 (Homo sapiens, UniProt O60885); experiment: Inhibition of His-epitope tagged BRD4 bromodomain 1 (44 to 168 residues) (unknown origin) using biotinylated K5,8,12,16 tetra-acetylated histone H4 (1 to 20 residues) peptide as substrate measured after 1 hr by Alphascreen assay
In short: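 Binding to the isolated BRD4 first bromodomain was measured by AlphaScreen. Each IC50 is the mean of at least two separate assay runs.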

[3] = Stability in mouse liver microsomes assessed as parent compound remaining after 30 mins; type: ADME, microsome; conditions: read-out: Stability
In short: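 Compound was incubated with mouse liver microsomes for 30 minutes. The read-out was the percent of compound remaining.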

[4] = Half life in mouse plasma; type: ADME, cell-free
In short: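 Compound stability in mouse plasma, expressed as a half-life.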

[5] = Drug uptake in po dosed mouse plasma; type: ADME, organism-based; conditions: in vivo
[6] = Chemical stability of the compound in acid; type: physicochemical
[7] = Toxicity in po dosed athymic Hsd:Foxn1nu mouse administered twice daily for 5 days; type: organism-based; conditions: in vivo
In short: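 Tolerability study in athymic nude mice given repeat oral doses twice daily for five days. The value reported is the estimated maximum tolerated dose.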

[8] = molecular target: T1, Bromodomain-containing protein 4; experiment: Inhibition of BRD4 in human MV411 cells assessed as reduction in MYC mRNA expression; type: cell-based
[9] = test system: Mus musculus; experiment: Reduction in MYC mRNA level in tumor of athymic Hsd:Foxn1nu mouse xenografted with human MV411 cells at 12.5 mg/kg, po administered as single dose measured after 4 hrs by qRT-PCR analysis relative to control; type: functional
In short: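 Athymic nude mice bearing MV-4-11 xenografts received a single oral dose of 12.5 mg/kg. Tumor MYC levels were compared with those of vehicle-treated mice.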

[10] = test system: MV4-11; experiment: Antitumor activity against human MV411 cells xenografted in athymic Hsd:Foxn1nu mouse assessed as tumor growth inhibition at 12.5 mg/kg, po administered twice daily for 20 days measured weekly twice during compound dosing relative to control; type: functional; conditions: MV4-11, po, 480 h, read-out: TGI
[11] = Drug uptake in athymic Hsd:Foxn1nu mouse plasma assessed as unbound fraction at 5 mg/kg, po administered as single dose by mass spectrometric analysis; type: ADME, organism-based; conditions: in vivo

Row | SMILES | GI50 [1] | IC50 [2] | remaining at 0.5 h [3] | half-life [4] | other results
1 | CNC(=O)c1cccc(-c2ccc3c(c2)N(C(=O)c2ccco2)C[C@H](C)N3C(C)=O)c1 | 770 nM | 790 nM | – | – | –
2 | CC(=O)N1c2ccc(-c3ccc(S(C)(=O)=O)cc3)cc2N(C(=O)c2ccco2)C[C@@H]1C | 400 nM | 1600 nM | – | – | –
3 | CC(=O)N1c2ccccc2N(C(=O)c2ccco2)C[C@@H]1C | – | 14000 nM | – | – | –
4 | COC(=O)N1c2ccc(-c3ccc(S(C)(=O)=O)cc3)cc2N(C(=O)c2ccco2)C[C@@H]1C | 320 nM | 650 nM | 14% | 22 min | –
5 | CCC(=O)N1c2ccc(-c3ccc(S(C)(=O)=O)cc3)cc2N(C(=O)c2ccco2)C[C@@H]1C | 550 nM | 1400 nM | 11% | 18 min | –
6 | CC(=O)N1c2ccccc2N(C(=O)c2ccccc2)C[C@@H]1C | – | > 50000 nM | – | – | –
7 | CC(=O)N1c2ccc(-c3ccc(N4CCS(=O)(=O)CC4)cc3)cc2N(C(=O)C2CC2)C[C@@H]1C | 220 nM | 100 nM | 95% | > 24 min | MTD at 120 h [7]: 12.5 mg/kg; IC50 [8]: 460 nM; fold change (FC) [9]: 0.2; inhibition in vivo at 12.5 mg/kg [10]: 100%; Drug uptake(free) [11]: Not Active
8 | C[C@H]1CN(C(=O)c2ccco2)c2cc(-c3ccc(S(C)(=O)=O)cc3)ccc2N1C=O | – | > 25000 nM | – | – | –

Further lines, with some results ahead:

Row | GI50 [1] | IC50 [2] | remaining at 0.5 h [3] | half-life [4] | SMILES | other results
9 | 270 nM | 60 nM | 100% | > 24 min | CC(=O)N1c2ccc(-c3cnn(C4CNC4)c3)cc2N(C(=O)C2CC2)C[C@@H]1C | Drug uptake [5]: Not Active
10 | 580 nM | 420 nM | 24% | – | CC(=O)N1c2ccc(-c3cnn(C(C)C)c3)cc2N(C(=O)C2CC2)C[C@@H]1C | –
11 | – | > 50000 nM | – | – | CC(=O)N1c2ccccc2N(C(=O)CC(C)C)C[C@@H]1C | –
12 | 350 nM | 1600 nM | – | – | CC(=O)N1c2ccc(-c3ccccc3)cc2N(C(=O)c2ccco2)C[C@@H]1C | –
13 | 120 nM | 380 nM | 100% | 3 min | CC(=O)N1c2ccc(-c3ccc(C(=O)N4CCNCC4)cc3)cc2N(C(=O)C2CC2)C[C@@H]1C | –
14 | 350 nM | 260 nM | 99% | 6 min | CC(=O)N1c2ccc(-c3ccc(S(C)(=O)=O)cc3)cc2N(C(=O)OC(C)C)C[C@@H]1C | –
15 | 440 nM | 370 nM | 100% | > 24 min | CC(=O)N1c2ccc(-c3cnn(C4COC4)c3)cc2N(C(=O)C2CC2)C[C@@H]1C | Stability [6]: Unstable
16 | – | 43000 nM | – | – | CC(=O)N1c2ccccc2N(C(=O)C2CCCC2)C[C@@H]1C | –
17 | 280 nM | 760 nM | 19% | > 24 min | C[C@H]1CN(C(=O)c2ccco2)c2cc(-c3ccc(S(C)(=O)=O)cc3)ccc2N1C(=O)C1CC1 | –
18 | 830 nM | 1700 nM | 100% | > 24 min | CC(=O)N1c2ccc(-c3ccc(S(C)(=O)=O)cc3)cc2N(C(=O)C2CC2)C[C@@H]1C | –
19 | 210 nM | 380 nM | – | – | CC(=O)N1c2ccc(-c3cnn(C)c3)cc2N(C(=O)c2ccco2)C[C@@H]1C | –
